Assay [1] addresses Protein farnesyltransferase (Homo sapiens, UniProt P49354+P49356). Put plainly: Inhibition of [3H]FPP incorporation by Protein Farnesyltransferase. In kind it is protein-complex assay. The essentials:
(§1)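 Cell-free prenyltransferase assay measuring inhibition of enzyme-catalysed incorporation of tritiated prenyl donor: [3H]FPP for PFT, the corresponding tritiated geranylgeranyl donor for PGGT-1. The buffer was Tris, pH 7.4, with dithiothreitol, which removes the cysteine S-tert-butyl group. Each determination used five compound concentrations. The IC50 came from a fitted concentration–inhibition curve and is the mean of three determinations.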

The target of assay [2] is Geranylgeranyl transferase type I (Homo sapiens, UniProt P49354+P53609). As to the kind of experiment: Inhibition of [3H]GGPP incorporation by Protein Geranylgeranyl transferase type I. In kind it is protein-complex assay. The essentials: as §1

Structures are written as SMILES. Bounds are passed on as bounds.

A word on the IC50: it is the concentration at which inhibition is half-maximal. A high value points to a need for much substance. Regarding `CSCC[C@H](NC(=O)[C@H]1O[C@@H](CNC(=O)[C@@H](N)CSSC(C)(C)C)CC[C@@H]1OCc1ccccc1)C(=O)O`, the figures for the half-inhibitory concentration (IC50) in assay [1] and in assay [2] were 0.25 µM and over 1000 µM, respectively.
As for `C[S+]([O-])CC[C@H](NC(=O)[C@H]1O[C@H](CNC(=O)[C@@H](N)CSSC(C)(C)C)CC[C@@H]1OCc1ccccc1)C(=O)O` (some centres undefined), the IC50 was determined as 91 µM in assay [1] and 521 µM in assay [2].
On the same counts, the results for `CC(C)C[C@H](NC(=O)[C@H]1O[C@H](CNC(=O)[C@@H](N)CSSC(C)(C)C)CC[C@@H]1OCc1ccccc1)C(=O)O` are 321 µM and 206 µM.
On the same counts, the results for `CC(C)C[C@H](NC(=O)[C@H]1O[C@@H](CNC(=O)[C@@H](N)CSSC(C)(C)C)CC[C@@H]1OCc1ccccc1)C(=O)O` are 57 µM and 14 µM.
In the same order, the values of `C=C(N[C@@H](CCSC)C(=O)O)[C@H]1O[C@H](CNC(=O)[C@@H](N)CSSC(C)(C)C)CC[C@@H]1OCc1ccccc1` are about 1000 µM and 311 µM.
In the case of `C=C(N[C@@H](CCSC)C(=O)O)[C@H]1O[C@@H](CNC(=O)[C@@H](N)CSSC(C)(C)C)CC[C@@H]1OCc1ccccc1`, the IC50 in assay [1] is over 1000 µM; in assay [2] it was 500 µM.
For the compound `CC[C@H](C)[C@H](NC(=O)[C@@H](NC(=O)[C@@H](N)CS)C(C)C)C(=O)N[C@@H](CCSC)C(=O)O`, the concentration for half-maximal inhibition (IC50) in assay [1] was 0.42 µM.
`C=C(N[C@@H](CC(C)C)C(=O)O)[C@H]1O[C@@H](CNC(=O)[C@@H](N)CSSC(C)(C)C)CCC1O` (some centres undefined): the results for the half-maximal inhibitory concentration (IC50) in assay [1] and in assay [2] were over 1000 µM and 261 µM, respectively.
On the same counts, the results for `CSCC[C@H](NC(=O)[C@H]1O[C@H](CNC(=O)[C@@H](N)CSSC(C)(C)C)CC[C@@H]1OCc1ccccc1)C(=O)O` are 42 µM and 48 µM.
In the same order, the values of `C[S+]([O-])CC[C@H](NC(=O)[C@H]1O[C@@H](CNC(=O)[C@@H](N)CSSC(C)(C)C)CC[C@@H]1OCc1ccccc1)C(=O)O` (some centres undefined) are 2.2 µM and over 1000 µM.

The values above are taken from ChEMBL document CHEMBL1138656, “Design, synthesis, and evaluation of sugar amino acid based inhibitors of protein prenyl transferases PFT and PGGT-1” (J Med Chem, 2004).
